Experimental data: ChEMBL document CHEMBL1131714, “Piperidine-renin inhibitors compounds with improved physicochemical properties” (Bioorg Med Chem Lett, 1999)

What was measured:
Renin [1] = target: T1, Renin (Homo sapiens, UniProt P00797); assay: Inhibitory activity against human plasma renin; format: cell-free
T1 sequence (P00797 whole entry): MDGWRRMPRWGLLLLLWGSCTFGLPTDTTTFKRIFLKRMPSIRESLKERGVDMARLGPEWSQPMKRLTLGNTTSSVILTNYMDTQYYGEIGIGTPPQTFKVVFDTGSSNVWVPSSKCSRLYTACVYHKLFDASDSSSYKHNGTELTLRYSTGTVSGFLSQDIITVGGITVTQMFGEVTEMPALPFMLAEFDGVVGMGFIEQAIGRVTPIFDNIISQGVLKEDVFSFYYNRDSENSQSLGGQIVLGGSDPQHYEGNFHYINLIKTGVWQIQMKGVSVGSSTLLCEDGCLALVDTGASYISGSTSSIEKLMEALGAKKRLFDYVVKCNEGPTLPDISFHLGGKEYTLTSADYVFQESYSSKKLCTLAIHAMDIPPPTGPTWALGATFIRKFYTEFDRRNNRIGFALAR

Renin [2] = target: T1, Renin; assay: Inhibitory activity against purified recombinant human renin
[3] = Distribution coefficient at pH 7.4; format: physicochemical; conditions: RP-HPLC, read-out: Log Kw
Procedure, shortened: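 Log Kw read as log D by HPLC in 20 mM MOPS buffer, pH 7.4, on an LC-ABZ column ([…]) fitted with an LC-ABZ precolumn (20x46 mm).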

| SMILES | IC50 (Renin [1]) [nM] | IC50 (Renin [2]) [nM] | chromatographic logD [3] |
| --- | --- | --- | --- |
| c1ccc(COCCCOc2ccc([C@H]3CCNC[C@@H]3OCc3ccc4cccnc4c3)cc2)cc1 (racemic) | 810 | 12 | – |
| c1ccc(COCCCOc2ncc([C@H]3CCNC[C@@H]3OCc3ccc4ccccc4c3)cn2)cc1 (racemic) | 8200 | 820 | 4.4 |
| O[C@@H]1CNC[C@H](OCc2ccc3ccccc3c2)[C@H]1c1ccc(OCCCOCc2ccccc2)cc1 (racemic) | 1400 | 6.4 | 4.9 |
| c1ccc(COCCCOc2ccc([C@H]3CCNC[C@@H]3OCc3ccc4c(c3)NCCC4)cc2)cc1 (racemic) | 330 | 5.1 | – |
| c1ccc(COCCCOc2ccc([C@H]3CCNC[C@@H]3OCc3ccc4cc(OCCN5CCOCC5)ccc4c3)cc2)cc1 (racemic) | 1400 | 22 | – |
| COc1ccccc1COCCCOc1ccc([C@H]2CCNC[C@@H]2OCc2ccc3ccc(=O)[nH]c3c2)cc1 (racemic) | 110 | 8 | 3.9 |
| COc1ccccc1COCCCOc1ccc([C@H]2CCNC[C@@H]2OCc2cc(OC)c3ccccc3c2OC)cn1 (racemic) | 110 | 0.5 | 4.7 |
| c1ccc(COCCCOc2ccc([C@H]3CCNC[C@@H]3OCc3ccc4ccc(OCCN5CCOCC5)cc4c3)cc2)cc1 (racemic) | 130 | 12 | 5.6 |
| c1ccc(COCCCOc2ccc([C@H]3[C@H](CSc4ccncc4)CNC[C@@H]3OCc3ccc4ccccc4c3)cc2)cc1 (racemic) | 490 | 0.4 | 5.8 |
| c1ccc(COCCCOc2ccc([C@@H]3[C@@H](OCc4ccc5ccccc5c4)CNC[C@H]3OCCN3CCOCC3)cc2)cc1 (racemic) | 380 | 1.8 | – |
| COc1ccccc1COCCCOc1ccc([C@H]2CCNC[C@@H]2OCc2ccc3cccnc3c2)cc1 (racemic) | 160 | 4 | – |
| c1ccc(COCCCOc2ccc([C@H]3CCNC[C@@H]3OCc3ccc4ccccc4c3)cn2)cc1 (racemic) | 7100 | 590 | 5.1 |
| COc1ccccc1COCCCOc1ncc([C@H]2CCNC[C@@H]2OCc2cc(OC)c3ccccc3c2OC)cn1 (racemic) | 160 | 10 | 4.1 |
| O[C@H]1CNC[C@H](OCc2ccc3ccccc3c2)[C@H]1c1ccc(OCCCOCc2ccccc2)cc1 (racemic) | 10000 | 9 | – |
| c1ccc(COCCCOc2ccc([C@H]3CCNC[C@@H]3OCc3ccc4ccccc4c3)cc2)cc1 (racemic) | 1300 | 5 | – |
| c1ccc(COCCCOc2ccc([C@H]3[C@H](COCCN4CCOCC4)CNC[C@@H]3OCc3ccc4ccccc4c3)cc2)cc1 (racemic) | 160 | 3.3 | – |
| O=S(=O)(O)OC[C@@H]1CNC[C@H](OCc2ccc3ccccc3c2)[C@H]1c1ccc(OCCCOCc2ccccc2)cc1 (racemic) | 1900 | 2.3 | – |
| c1ccc(COCCCOc2ccc([C@H]3[C@H](Cn4cncn4)CNC[C@@H]3OCc3ccc4ccccc4c3)cc2)cc1 (racemic) | 190 | 0.92 | – |
| COc1ccccc1COCCCOc1ccc([C@H]2CCNC[C@@H]2OCc2ccc3c(c2)NCCC3)cc1 (racemic) | 37 | 0.67 | 3.8 |
| COc1ccccc1COCCCOc1ccc([C@H]2CCNC[C@@H]2OCc2cc(OC)c3ccccc3c2OC)cc1 (racemic) | 12 | 0.087 | 5.4 |
